Assay results as given in ChEMBL document CHEMBL1155580, “Chemical constituents of Clausena excavata: isolation and structure elucidation of novel furanone-coumarins with inhibitory effects for tumor-promotion” (J Nat Prod, 2000).

Key:
Assay type in all cases: cell-based
[1] = Cytotoxicity against human Raji cells assessed as cell viability at 3.2 nmol by trypan blue staining; conditions: read-out: Activity
Summary of the method: (§1)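 Raji cells grown to 10^6 cells/mL, pelleted and resuspended in RPMI 1640 with 10% FCS, 4 mM n-butyric acid and 32 pmol TPA (20 ng/mL). Test agent added in DMSO at mole ratios to TPA (1000 = 32 nmol, 500 = 16 nmol, 100 = 3.2 nmol, 10 = 0.32 nmol). Incubated 37 °C for 48 h. Viability counted by hemocytometer with Trypan Blue.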

[2] = test system: Raji; experiment: Inhibition of 12-O-tetradecanoylphorbol-13-acetate-induced EBV-early antigen activation in human Raji cells assessed as EA activation at 3.2 nmol relative to 12-O-tetradecanoylphorbol-13-acetate; design: scale not given: the % may be the effect or the level left; conditions: human gammaherpesvirus 4
Summary of the method: (§2)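 Raji cells at 10^6 cells/mL resuspended in RPMI 1640 with 10% FCS, 4 mM n-butyric acid as inducer and 32 pmol TPA (20 ng/mL in DMSO), plus test agent in DMSO (32, 16, 3.2 or 0.32 nmol). Held 37 °C for 48 h. EA-positive cells scored blind, at least 500 cells per assay. Values are % of the TPA positive control (100%), ± s.d.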

[3] = Cytotoxicity against human Raji cells assessed as cell viability at 16 nmol by trypan blue staining; conditions: read-out: Activity; summary of the method: as §1
[4] = test system: Raji; experiment: Inhibition of 12-O-tetradecanoylphorbol-13-acetate-induced EBV-early antigen activation in human Raji cells assessed as EA activation at 32 nmol relative to 12-O-tetradecanoylphorbol-13-acetate; design: scale not given: the % may be the effect or the level left; conditions: human gammaherpesvirus 4; summary of the method: as §2
[5] = test system: Raji; experiment: Inhibition of 12-O-tetradecanoylphorbol-13-acetate-induced EBV-early antigen activation in human Raji cells assessed as EA activation at 16 nmol relative to 12-O-tetradecanoylphorbol-13-acetate; design: scale not given: the % may be the effect or the level left; conditions: human gammaherpesvirus 4; summary of the method: as §2
[6] = test system: Raji; experiment: Inhibition of 12-O-tetradecanoylphorbol-13-acetate-induced EBV-early antigen activation in human Raji cells assessed as EA activation at 0.32 nmol relative to 12-O-tetradecanoylphorbol-13-acetate; design: scale not given: the % may be the effect or the level left; conditions: human gammaherpesvirus 4; summary of the method: as §2
[7] = Cytotoxicity against human Raji cells assessed as cell viability at 0.32 nmol by trypan blue staining; conditions: read-out: Activity; summary of the method: as §1
[8] = Cytotoxicity against human Raji cells assessed as cell viability at 32 nmol by trypan blue staining; conditions: read-out: Activity; summary of the method: as §1

Row | Structure (SMILES) | viability at 3.2 nmol [1] [%] | Activity [2] [%] | viability at 16 nmol [3] [%] | Activity [4] [%] | Activity [5] [%] | Activity [6] [%] | viability at 0.32 nmol [7] [%] | viability at 32 nmol [8] [%]
1 | CC1(O)CC(CC2(C)OC2COc2ccc3ccc(=O)oc3c2)OC1=O (stereo not given) [CLAUSLACTONE H] | > 80 | 88.4 | > 80 | 25.1 | 60.4 | 100 | > 80 | 60
2 | CC1(O)CC(CC(C)(O)C2COc3ccc4ccc(=O)oc4c3O2)OC1=O (stereo not given) [CLAUSLACTONE B] | > 80 | 82.7 | > 80 | 17.1 | 50.5 | 100 | > 80 | 60
3 | COc1ccc2ccc(=O)oc2c1 [HERNIARIN] | > 80 | 100 | 60 | 0 | 71.7 | 100 | > 80 | 30
4 | CC1(CC2C=C(CO)C(=O)O2)OC1COc1ccc2ccc(=O)oc2c1 (stereo not given) [CLAUSLACTONE J] | > 80 | 85.2 | > 80 | 27.4 | 65.8 | 100 | > 80 | 60
5 | C=C1CC(CC(C)(O)C2COc3ccc4ccc(=O)oc4c3O2)OC1=O (stereo not given) [CLAUSLACTONE A] | > 80 | 85.2 | > 80 | 26.4 | 59.2 | 100 | > 80 | 60
6 | CC(O)(CC1C=C(CO)C(=O)O1)C1COc2ccc3ccc(=O)oc3c2O1 (stereo not given) [CLAUSLACTONE D] | > 80 | 84.8 | > 80 | 19.6 | 52.3 | 100 | > 80 | 60
7 | C=C1CC(CC2(C)OC2COc2ccc3ccc(=O)oc3c2)OC1=O (stereo not given) [CLAUSLACTONE F] | > 80 | 89.6 | > 80 | 29.3 | 62.7 | 100 | > 80 | 60
8 | CC(O)(CC1CC(O)(CO)C(=O)O1)C1COc2ccc3ccc(=O)oc3c2O1 (stereo not given) [CLAUSLACTONE C] | > 80 | 80.1 | > 80 | 10.3 | 46.9 | 95.3 | > 80 | 60
9 | C=C1CC(C/C(C)=C/COc2ccc3ccc(=O)oc3c2O)OC1=O (stereo not given) [CLAUSLACTONE E] | > 80 | 86.2 | > 80 | 22.4 | 58.8 | 100 | > 80 | 60
10 | C/C(=C\COc1ccc2ccc(=O)oc2c1)CC1CC(O)(CO)C(=O)O1 (stereo not given) [CLAUSLACTONE I] | > 80 | 82.5 | > 80 | 20.6 | 54.3 | 100 | > 80 | 60
